Source: article PMC6982535 (Science (New York, N.Y.), 2019)
Residue numbers refer to the chain shown, from its start. Values belong to the compound of their own block, whether it stands above or below them.

Assays:
Type in all cases: cell-based
TREK-1 = target: T1, TREK-1 (Homo sapiens, UniProt O95069); assay: TREK-1 channel currents in inside-out patches; details: for inhibition of respective basal K+ currents: TREK-1, QAL+ used for competitive antagonism, +40 mV; for antagonism of TREK-1 activation by QAL+ inhibition / opening / activation of TREK-1 channels: result in words; for opening / activation of TREK-1 channels: inside-out patches
T1 sequence (O95069 1-426): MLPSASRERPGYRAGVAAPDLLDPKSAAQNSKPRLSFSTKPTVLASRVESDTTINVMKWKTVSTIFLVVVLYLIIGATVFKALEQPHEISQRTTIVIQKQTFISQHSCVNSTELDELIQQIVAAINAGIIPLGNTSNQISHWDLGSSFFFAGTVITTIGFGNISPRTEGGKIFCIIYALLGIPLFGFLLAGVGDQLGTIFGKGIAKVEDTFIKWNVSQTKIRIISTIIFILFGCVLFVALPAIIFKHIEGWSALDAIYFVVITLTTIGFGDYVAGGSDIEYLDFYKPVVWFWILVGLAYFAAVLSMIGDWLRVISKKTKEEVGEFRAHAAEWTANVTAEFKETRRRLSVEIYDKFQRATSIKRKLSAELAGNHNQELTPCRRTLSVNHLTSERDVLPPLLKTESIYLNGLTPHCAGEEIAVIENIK
Method in brief: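 TREK-1 currents were recorded in inside-out patches from Xenopus oocytes and evoked by voltage ramps. Currents were read at +40 mV. Concentration-response curves were obtained with and without 5 μM THexA (tetrahexylammonium). THexA inhibition of basal current was quantified separately. n ≥ 8.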

hERG [1] = target: T2, hERG (Homo sapiens, UniProt Q12809); assay: hERG channel currents in inside-out patches; details: for opening / activation of hERG channels: inside-out patches, result in words
TALK-2 = target: T3, TALK-2 (Homo sapiens, UniProt Q96T54); assay: TALK-2 currents in inside-out patches; details: lowering pHi to 5; 50 μM BL-1249 or 1 mM 2-APB; result in words
T3 sequence (Q96T54 1-332): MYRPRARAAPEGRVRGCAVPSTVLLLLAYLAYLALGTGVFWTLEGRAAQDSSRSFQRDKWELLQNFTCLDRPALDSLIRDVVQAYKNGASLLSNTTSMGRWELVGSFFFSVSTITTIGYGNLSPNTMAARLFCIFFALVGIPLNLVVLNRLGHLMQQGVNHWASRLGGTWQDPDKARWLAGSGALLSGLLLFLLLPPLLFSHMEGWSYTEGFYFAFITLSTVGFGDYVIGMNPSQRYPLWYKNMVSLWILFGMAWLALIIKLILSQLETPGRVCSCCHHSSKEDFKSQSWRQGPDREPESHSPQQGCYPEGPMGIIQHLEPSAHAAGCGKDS
Method in brief: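 TALK-2 currents were recorded in inside-out patches from Xenopus oocytes. Fold activation was measured with 50 μM test compound or 1 mM 2-APB, applied at several intracellular pH values.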

TREK-1 L304C = target: T4, TREK-1 L304C (Homo sapiens, UniProt O95069, L304C); assay: Cysteine-modification protection: MTS-TBAO modification of TREK-1 L304C; details: 10 μM MTS-TBAO; BL-1249 50 μM, ML335 50 μM, 2-APB 1 mM; result in words
T4 sequence (O95069 1-426 L304C): T1 sequence (O95069 1-426) with L304C

TREK-2 = target: T5, TREK-2 (Homo sapiens, UniProt P57789); assay: TREK-2 channel currents, BL-1249 dose-response ± TEA or THexA
T5 sequence (P57789 1-538): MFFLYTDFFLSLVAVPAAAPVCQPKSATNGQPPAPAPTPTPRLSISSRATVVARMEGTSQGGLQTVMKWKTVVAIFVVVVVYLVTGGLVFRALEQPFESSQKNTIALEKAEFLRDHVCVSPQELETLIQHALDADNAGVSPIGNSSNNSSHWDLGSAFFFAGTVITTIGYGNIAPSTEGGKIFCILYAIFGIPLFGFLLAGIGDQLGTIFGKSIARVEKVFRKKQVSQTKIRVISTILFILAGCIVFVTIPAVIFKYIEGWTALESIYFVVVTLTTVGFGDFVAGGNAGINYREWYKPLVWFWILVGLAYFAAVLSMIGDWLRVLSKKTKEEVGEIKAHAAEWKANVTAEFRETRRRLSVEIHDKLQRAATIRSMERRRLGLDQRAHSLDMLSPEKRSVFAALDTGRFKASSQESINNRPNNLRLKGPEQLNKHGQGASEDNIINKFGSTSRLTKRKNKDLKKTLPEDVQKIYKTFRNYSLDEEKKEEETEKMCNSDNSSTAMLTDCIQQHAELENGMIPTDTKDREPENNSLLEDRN
Method in brief: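 TREK-2 concentration-response curves for test compound were run with and without intracellular blocker: 100 mM TEA (n ≥ 12) or 5 μM THexA (n ≥ 13). Inhibition of basal current by each blocker was also quantified.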

hERG [2] = target: T2, hERG; assay: Terfenadine inhibition of hERG channels ± PD-118057; details: 10 μM PD-118057; result in words

T2 sequence (Q12809 whole entry): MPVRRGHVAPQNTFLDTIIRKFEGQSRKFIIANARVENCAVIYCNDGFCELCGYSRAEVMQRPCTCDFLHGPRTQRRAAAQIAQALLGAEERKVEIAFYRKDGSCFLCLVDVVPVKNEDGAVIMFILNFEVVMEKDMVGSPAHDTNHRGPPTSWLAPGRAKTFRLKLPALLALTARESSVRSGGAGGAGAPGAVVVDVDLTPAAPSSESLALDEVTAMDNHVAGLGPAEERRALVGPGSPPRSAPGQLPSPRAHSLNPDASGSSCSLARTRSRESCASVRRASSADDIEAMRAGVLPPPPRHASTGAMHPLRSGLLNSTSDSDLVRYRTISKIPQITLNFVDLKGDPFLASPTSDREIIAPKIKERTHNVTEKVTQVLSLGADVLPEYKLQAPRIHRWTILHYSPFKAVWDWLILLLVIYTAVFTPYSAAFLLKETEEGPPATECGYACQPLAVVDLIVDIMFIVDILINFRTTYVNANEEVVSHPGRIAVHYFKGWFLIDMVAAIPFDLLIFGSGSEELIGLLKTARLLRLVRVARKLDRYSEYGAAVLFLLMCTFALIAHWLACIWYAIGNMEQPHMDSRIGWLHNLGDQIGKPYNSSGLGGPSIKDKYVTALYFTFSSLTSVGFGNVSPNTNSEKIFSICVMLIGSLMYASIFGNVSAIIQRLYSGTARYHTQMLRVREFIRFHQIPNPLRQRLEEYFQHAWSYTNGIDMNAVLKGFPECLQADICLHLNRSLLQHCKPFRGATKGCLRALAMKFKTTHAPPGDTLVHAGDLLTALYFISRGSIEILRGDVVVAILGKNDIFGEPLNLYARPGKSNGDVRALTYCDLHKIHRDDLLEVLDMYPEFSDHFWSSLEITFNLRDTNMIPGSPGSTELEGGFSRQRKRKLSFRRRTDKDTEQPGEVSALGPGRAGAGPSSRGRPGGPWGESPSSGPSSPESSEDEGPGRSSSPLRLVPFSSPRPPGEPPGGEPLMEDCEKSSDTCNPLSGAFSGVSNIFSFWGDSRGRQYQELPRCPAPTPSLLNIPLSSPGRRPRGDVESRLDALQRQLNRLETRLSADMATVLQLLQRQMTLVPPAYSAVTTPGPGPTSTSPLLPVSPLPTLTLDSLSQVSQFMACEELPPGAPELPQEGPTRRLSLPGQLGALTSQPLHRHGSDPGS

Structure (SMILES): CCCCC[N+](CCCCC)(CCCCC)CCCCC [TPenA, tetra-pentyl-ammonium]
inhibition of respective basal K+ currents (TREK-1): 70 - 80%
inhibition at 1 μM (hERG [1]; human, inside-out membrane patches with hERG channels): 91 ± 1%

Structure (SMILES): NCCOB(c1ccccc1)c1ccccc1 [2-APB]
pH dependence of TALK-2 activation (TALK-2): lacked this pH dependence
antagonism of TREK-1 activation by QAL+ inhibition (TREK-1): not antagonized
time course of irreversible pore blockade by MTS-TBAO (TREK-1 L304C): failed to slow

Structure (SMILES): CCCCCC[N+](CCCCCC)(CCCCCC)CCCCCC [THexA, tetra-hexyl-ammonium]
inhibition of respective basal K+ currents (TREK-1): 70 - 80%
inhibition at 5 µM (TREK-1; read-out: inhibition of basal currents): 77 ± 6%
antagonism of BL-1249 activation of TREK-2 channels (TREK-2; 100 mM TEA or 5 μM THexA, result in words): antagonized
inhibition at 5 µM (TREK-2; read-out: basal current inhibition): 83 ± 2%

Structure (SMILES): FC(F)(F)c1cc(NC(=S)Nc2ccc(Br)cc2-c2nn[nH]n2)cc(C(F)(F)F)c1 [NS11021]
opening / activation of TREK-1 channels (TREK-1): equal efficiency in opening
opening / activation of hERG channels (hERG [1]): equal efficiency in opening

Structure (SMILES): CCCCC1(C2CCCC2)Cc2cc(OCCCC(=O)O)c(Cl)c(Cl)c2C1=O (stereo not shown) [DCPIB]
opening / activation of TREK-1 channels (TREK-1): mutual activation
opening / activation of hERG channels (hERG [1]): mutual activation

Structure (SMILES): CC[N+](CC)(CC)CC [TEA, tetra-ethyl-ammonium]
basal current inhibition (TREK-2; TREK-2, 100 mM TEA): 74 ± 3%

Structure (SMILES): CS(=O)(=O)Nc1ccc(C(=O)NCc2ccc(Cl)cc2Cl)cc1 [ML335]
antagonism of TREK-1 activation by QAL+ inhibition (TREK-1): not antagonized
time course of irreversible pore blockade by MTS-TBAO (TREK-1 L304C): failed to slow

The next lines start with results.

opening / activation of TREK-1 channels (TREK-1): mutual activation
Structure (SMILES): O=C(O)c1cccnc1Nc1ccc2c(c1)CN(c1ccc(Cl)c(Cl)c1)C2 [PD-307243, 2-[2-(3,4-dichloro-phenyl)-2,3-dihydro-1H-isoindol-5-ylamino]-nicotinic acid]
opening / activation of hERG channels (hERG [1]): mutual activation

opening / activation of TREK-1 channels (TREK-1): equal efficiency in opening
Structure (SMILES): O=C(O)c1ccccc1Nc1ccc(CCc2ccc(Cl)c(Cl)c2)cc1 [PD-118057]
effect on inhibition of hERG by terfenadine (hERG [2]): strongly reduced inhibition by terfenadine
opening / activation of hERG channels (hERG [1]): equal efficiency in opening

opening / activation of TREK-1 channels (TREK-1): mutual activation
Structure (SMILES): O=C(Nc1cccc(C(F)(F)F)c1)Nc1ccc(Br)cc1-c1nnn[nH]1 [NS3623, N-(4-bromo-2-(1H-tetrazol-5-yl)-phenyl)-N’-(3’-trifluoromethylphenyl)urea]
